ChEMBL document CHEMBL4689842, “EUbOPEN Chemogenomics Library wave 1” (2021)

Key:
Format in all cases: toxicity, cell-based
[1] = system: Fibroblast; test: Incucyte cell viability with human fibroblast; conditions: 10 µM, compound concentration 10 uM; note: filed as whole numbers so only -1 and 0 and 1 occur
[2] = system: U2OS; test: Incucyte cell viability with U2OS; conditions: human, 10 µM, compound concentration 10 uM; note: filed as whole numbers so only -1 and 0 and 1 occur
[3] = system: U2OS; test: Multiplex assay against U2OS; conditions: human
Method in brief: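 Tubulin, mitochondrial-mass and membrane-permeability phenotypes are per cents of healthy-nucleus cells. Cells were gated by CellPathfinder machine learning into Hoechst high-intensity objects or normal cells, normal cells into healthy, pyknosed or fragmented nuclei, and pyknosed cells into mitotic or apoptotic. Before that, live cells stained at seeding with Hoechst33342, BioTracker Green Microtubule Cytoskeleton Dye, MitoTracker Red and Annexin V Alexa Fluor 680 were imaged on a CQ1 microscope at 37°C and 5% CO2 after compound addition.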

[4] = 0 h, replicate number 1, timepoint 0 hours
[5] = 12 h, replicate number 1, timepoint 12 hours
[6] = 18 h, replicate number 1, timepoint 18 hours
[7] = 24 h, replicate number 1, timepoint 24 hours
[8] = 12 h, 1 µM, compound concentration 1 uM, replicate 1
[9] = 12 h, 1 µM, compound concentration 1 uM, replicate 2
[10] = 12 h, 10 µM, compound concentration 10 uM, replicate 1
[11] = 12 h, 10 µM, compound concentration 10 uM, replicate 2
[12] = 24 h, 1 µM, compound concentration 1 uM, replicate 1
[13] = 24 h, 1 µM, compound concentration 1 uM, replicate 2

For `CCCCN(CC)c1nc(C)nc2c1c(C)cn2-c1c(C)cc(C)cc1C.Cl`, the “Growth Rate” value [1, 4] was 1, the “Growth Rate” value ([1]; 6 h, replicate number 1, timepoint 6 hours) was 0 and the “Growth Rate” value [1, 5] was 0. The “Growth Rate” value [1, 6] was 0, the “Growth Rate” value [1, 7] was 0 and the “Growth Rate” value [2, 4] was 0. The “Growth Rate” value ([2]; 6 h, replicate number 2, timepoint 6 hours) was 1, the “Growth Rate” value [2, 5] was 0 and the “Growth Rate” value [2, 6] was 0. For the same compound, the “Growth Rate” value ([2]; 18 h, replicate number 2, timepoint 18 hours) was 1, the “Growth Rate” value [2, 7] was 0 and the “Growth Rate” value ([2]; 24 h, replicate number 2, timepoint 24 hours) was 1. For the same compound, the “Population Apoptotic (%)” value [3, 8] was 33%, the “Population Healthy Nuclei (%)” value [3, 8] was 76% and the “Population Hoechst High Intensity Objects (%)” value [3, 8] was 8%. For the same compound, the “Population Membrane Permeable-Phenotype (%)” value [3, 8] was 3%, the “Population Mitochondria Different-Phenotype (%)” value [3, 8] was 7% and the “Population Mitotic Cells (%)” value [3, 8] was 66%. The “Population Normal (%)” value [3, 8] was 91%, the “Population Tubulin-Different-Phenotype (%)” value [3, 8] was 6% and the “Total Cell Count” value [3, 8] was 135. For the same compound, the “Population Apoptotic (%)” value [3, 9] was 55%, the “Population Fragmented Nuclei (%)” value [3, 9] was 13% and the “Population Healthy Nuclei (%)” value [3, 9] was 77%. For the same compound, the “Population Hoechst High Intensity Objects (%)” value [3, 9] was 3%, the “Population Membrane Permeable-Phenotype (%)” value [3, 9] was 5% and the “Population Mitochondria Different-Phenotype (%)” value [3, 9] was 8%. For the same compound, the “Population Mitotic Cells (%)” value [3, 9] was 44%, the “Population Normal (%)” value [3, 9] was 96% and the “Population Pyknosed Nuclei (%)” value [3, 9] was 9%. For the same compound, the “Population Tubulin-Different-Phenotype (%)” value [3, 9] was 14%, the “Total Cell Count” value [3, 9] was 95 and the “Population Apoptotic (%)” value [3, 10] was 65%. For the same compound, the “Population Fragmented Nuclei (%)” value [3, 10] was 17%, the “Population Healthy Nuclei (%)” value [3, 10] was 67% and the “Population Hoechst High Intensity Objects (%)” value [3, 10] was 7%. The “Population Membrane Permeable-Phenotype (%)” value [3, 10] was 2%, the “Population Mitochondria Different-Phenotype (%)” value [3, 10] was 51% and the “Population Mitotic Cells (%)” value [3, 10] was 35%. The “Population Normal (%)” value [3, 10] was 92%, the “Population Pyknosed Nuclei (%)” value [3, 10] was 14% and the “Population Tubulin-Different-Phenotype (%)” value [3, 10] was 37%. For the same compound, the “Total Cell Count” value [3, 10] was 145, the “Population Apoptotic (%)” value [3, 11] was 20% and the “Population Fragmented Nuclei (%)” value [3, 11] was 9%. For the same compound, the “Population Healthy Nuclei (%)” value [3, 11] was 83%, the “Population Hoechst High Intensity Objects (%)” value [3, 11] was 6% and the “Population Membrane Permeable-Phenotype (%)” value [3, 11] was 4%. For the same compound, the “Population Mitochondria Different-Phenotype (%)” value [3, 11] was 55%, the “Population Mitotic Cells (%)” value [3, 11] was 80% and the “Population Normal (%)” value [3, 11] was 93%. The “Population Pyknosed Nuclei (%)” value [3, 11] was 6%, the “Population Tubulin-Different-Phenotype (%)” value [3, 11] was 19% and the “Total Cell Count” value [3, 11] was 78. For the same compound, the “Population Apoptotic (%)” value [3, 12] was 27%, the “Population Fragmented Nuclei (%)” value [3, 12] was 7% and the “Population Healthy Nuclei (%)” value [3, 12] was 85%. For the same compound, the “Population Mitochondria Different-Phenotype (%)” value [3, 12] was 8%, the “Population Mitotic Cells (%)” value [3, 12] was 72% and the “Population Pyknosed Nuclei (%)” value [3, 12] was 7%. The “Population Tubulin-Different-Phenotype (%)” value [3, 12] was 9%, the “Total Cell Count” value [3, 12] was 162 and the “Population Apoptotic (%)” value [3, 13] was 29%. For the same compound, the “Population Fragmented Nuclei (%)” value [3, 13] was 13%, the “Population Healthy Nuclei (%)” value [3, 13] was 70% and the “Population Hoechst High Intensity Objects (%)” value [3, 13] was 5%. The “Population Membrane Permeable-Phenotype (%)” value [3, 13] was 3%, the “Population Mitochondria Different-Phenotype (%)” value [3, 13] was 6% and the “Population Mitotic Cells (%)” value [3, 13] was 70%. The “Population Normal (%)” value [3, 13] was 94%, the “Population Pyknosed Nuclei (%)” value [3, 13] was 15% and the “Population Tubulin-Different-Phenotype (%)” value [3, 13] was 7%.
